# How the values were obtained:
# [1] = PC/Chol (1:1) LUV, probe dilution assay; cited from earlier work
# [2] = test system: HSV-1; test: HSV-1 virus entry assay: plaque inhibition on Vero cells; assay type: cell-based; details: for inhibition of HSV-1 infectivity, cell pre-exposure: peptide 250 μM, Vero cells treated with peptide before viral challenge; for activity in dose-dependent inhibition assay of HSV entry: co-treatment, up to 500 μM, Vero cells
# [3] = test system: HIV-1; details: cited from earlier work
# [4] = Native gel electrophoresis: oligomeric state of peptides; assay type: physicochemical; details: without SDS and with 4 mM and 5 mM SDS
# Outline: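 Peptide solution (1 mM in phosphate buffer pH 7.3, before mixing) incubated alone or with 4 or 5 mM SDS for 5 min at 25 °C. Non-denaturing PAGE with 4% stacking and 12% separating gel, run 2.5 h at constant 30 mA. Bands visualised with Coomassie R-250.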
# [5] = test system: parainfluenza-2 virus (PIV-2); test: Inhibition of PIV-2 infectivity, co-exposure mode; assay type: cell-based; details: peptide 250 and 500 μM
# Outline: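 Co-exposure: cells and virus inoculum incubated together with peptide for 45 min at 37 °C. Non-penetrated virus inactivated with low-pH citrate buffer. Cells then held 48 h at 37 °C in DMEM with CMC, and plaques counted. Run in triplicate. Percent inhibition calculated against no-peptide control, with standard deviations; scrambled peptides run in parallel.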
# [6] = Circular dichroism: helix content and oligomeric state; assay type: physicochemical; details: for ratio θ222/θ208 (monomer about 0.8, oligomer above 1.0) / percentage of helix (CD, ellipticity at 222 nm): peptide 20 μM
# Outline: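 CD spectra at room temperature in 1.0 or 0.1 cm quartz cells. Peptide 20 μM titrated in varying % TFE; 5–200 μM series in buffer, 20% TFE and […]. For lipid samples, peptide in TFE was mixed with lipid in chloroform, dried, lyophilised and rehydrated in water to 0.9 mM final lipid. Scans averaged (three, 260–195 nm), blank-corrected, converted to MRE.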
# [7] = Solubility / precipitation observations; assay type: physicochemical
substance,measurement,setting,value
AAHLIDALYAEFLGGRVLTTPVVHRALFYASAVLRQPFLAGVPSA [gH493–537],"ability to induce fusion of vesicles (lipid mixing), previously reported",[1],able to induce fusion
same,"inhibition of HSV-1 infectivity, post-exposure treatment",[2]; peptide 250 μM added after 45 min infection of Vero cells,not active
same,"inhibition of HSV-1 infectivity, cell pre-exposure",[2],not active
Enfuvirtide,inhibition of HIV-1,[3],active at low nanomolar concentration
GLASTLTRWAHYNALIRAF [gH626–644],oligomer order in NATIVE-PAGE,[4],forms higher order oligomers compared to gH493–512
same,effect on parainfluenzavirus-2 (PIV-2) infectivity,[5],none of these peptides exerted any significant effect
same,"ability to induce fusion of vesicles (lipid mixing), previously reported",[1],able to induce fusion
same,"ratio θ222/θ208 (monomer about 0.8, oligomer above 1.0)","[6]; 20% TFE, TFE titration",approximately 1.05
same,"helicity (CD, ellipticity at 222 nm)","[6]; 20% TFE, peptide 5 μM",about 19%
same,"percentage of helix (CD, ellipticity at 222 nm)","[6]; 20% TFE, room temperature",27%
same,ratio θ222/θ208 over peptide concentration,"[6]; 20% TFE, peptide 5–200 μM",around 1
same,concentration at which the peptide already oligomerises (CD),[6]; CD data,50 µM
same,conformation in buffer solution (CD),"[6]; buffer solution, spectra unaltered over 5–200 μM",random coil conformation
same,"ratio θ222/θ208 (monomer about 0.8, oligomer above 1.0)",[6]; higher percentages of TFE,0.76
same,"percentage of helix (CD, ellipticity at 222 nm)",[6]; increasing (higher) concentrations of TFE,approximately 35%
same,"inhibition of HSV-1 infectivity, cell pre-exposure",[2],partially inhibit viral entry
same,precipitation in inhibition experiments,[7]; 500 μM,probably indicating a precipitation of the peptide at this concentration
same,precipitation / macroscopic aggregation,"[7]; in presence of membranes, concentrations assayed in CD studies (5–200 μM)",did not precipitate or otherwise form macroscopic aggregates
RLTGLLATSGFAFVNAAHANGAVCLSDLLGFLAHSRALAG [gH381–420],"ability to induce fusion of vesicles (lipid mixing), previously reported",[1],able to induce fusion
same,activity in dose-dependent inhibition assay of HSV entry,[2],non-significant activity
TWLATRGLLRSPGRYVYFSPSASTWPVGIWTTGELVLGCDAAL [gH220–262],"ability to induce fusion of vesicles (lipid mixing), previously reported",[1],able to induce fusion
same,activity in dose-dependent inhibition assay of HSV entry,[2],non-significant activity
